{"source": "ChEMBL document CHEMBL5143753", "about": "“Pyrimido[5,4-d]pyrimidine-Based Compounds as a Novel Class of Antitrypanosomal and Antileishmanial Agents” (ACS Med Chem Lett, 2022)", "key": {"[1]": {"assay": "Cytotoxicity in human THP-1 cells assessed as reduction in cell viability incubated for 48 hrs hrs by MTT assay", "assay_type": "toxicity, cell-based"}, "[2]": {"assay": "Selectivity index, ratio of CC50 for human THP1 cells to IC50 for antitrypanosomal activity against Trypanosoma brucei brucei Lister 427 bloodstream forms", "assay_type": "toxicity", "conditions": "read-out: Ratio CC50/IC50", "procedure,_shortened": "(§1)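 Selectivity index was calculated as THP1 CC50 divided by parasite IC50.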"}, "[3]": {"test_system": "Trypanosoma brucei brucei", "assay": "Antitrypanosomal activity against Trypanosoma brucei brucei Lister 427 bloodstream forms incubated for 72 hrs by resazurin based assay", "assay_type": "functional, organism-based", "conditions": "for IC50: Lister 427, 72 h; for IC90: Lister 427, time 72 hrs", "procedure,_shortened": "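T. brucei was screened first at 10 μM, with pentamidine as the reference and internal control. IC50 was determined when growth inhibition was above 50%, reported with a 95% confidence interval for the mean curve of the independent assays.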"}, "Leishmania infantum": {"test_system": "Leishmania infantum", "assay": "Antileishmanial activity against luciferase-expressing Leishmania infantum (MHOM/MA/67/ITMAP-263) axenic amastigotes incubated for 72 hrs by resazurin based assay relative to control", "assay_type": "functional, organism-based", "conditions": "MHOM/MA/67/ITMAP-263, 72 h, in the assay text read “promastigotes” for “axenic amastigotes”"}, "[4]": {"assay": "Selectivity index, ratio of CC50 for human THP1 cells to IC50 for Antileishmanial activity against luciferase-expressing Leishmania infantum (MHOM/MA/67/ITMAP-263) axenic amastigotes incubated for 72 hrs by resazurin based assay relative to control", "assay_type": "toxicity", "conditions": "in the assay text read “promastigotes” for “axenic amastigotes”, read-out: Ratio CC50/IC50", "procedure,_shortened": "as §1"}}, "data": [{"smiles": "OCCCOc1cccc(Nc2ncnc3c(N/N=C/c4ccc(O)cc4)ncnc23)c1", "values": [{"measurement": "CC50 at 48 h", "setting": "[1]", "result": 50, "unit": "µM"}, {"measurement": "selectivity ratio", "setting": "[2]", "result": 8}, {"measurement": "IC50", "setting": "[3]", "result": 6.18, "unit": "µM"}, {"measurement": "IC90", "setting": "[3]", "result": 21.2, "unit": "µM"}]}, {"smiles": "Oc1ccc(/C=N/Nc2ncnc3c(Nc4cccc(OCc5ccncc5)c4)ncnc23)cc1O", "values": [{"measurement": "CC50 at 48 h", "setting": "[1]", "result": "> 100", "unit": "µM"}, {"measurement": "selectivity ratio", "setting": "[2]", "result": "> 58"}, {"measurement": "IC50", "setting": "[3]", "result": 1.73, "unit": "µM"}, {"measurement": "IC90", "setting": "[3]", "result": 1.75, "unit": "µM"}]}, {"smiles": "N=C(N)c1ccc(OCCCCCOc2ccc(C(=N)N)cc2)cc1", "note": "[PENTAMIDINE]", "values": [{"measurement": "CC50 at 48 h", "setting": "[1]", "result": 51.8, "unit": "µM"}, {"measurement": "selectivity ratio", "setting": "[2]", "result": 12800}, {"measurement": "IC50", "setting": "[3]", "result": 0.00405, "unit": "µM"}]}, {"smiles": "OCCCOc1cccc(Nc2ncnc3c(N/N=C/c4ccc(O)c(O)c4)ncnc23)c1", "values": [{"measurement": "CC50 at 48 h", "setting": "[1]", "result": 25, "unit": "µM"}, {"measurement": "selectivity ratio", "setting": "[2]", "result": 4}, {"measurement": "IC50", "setting": "[3]", "result": 2.29, "unit": "µM"}, {"measurement": "IC90", "setting": "[3]", "result": 5.67, "unit": "µM"}]}, {"smiles": "COc1ccc(/C=N/Nc2ncnc3c(Nc4ccc(OCCCO)cc4)ncnc23)cc1OC", "values": [{"measurement": "CC50 at 48 h", "setting": "[1]", "result": 50, "unit": "µM"}, {"measurement": "selectivity ratio", "setting": "[2]", "result": 6}, {"measurement": "IC50", "setting": "[3]", "result": 8.59, "unit": "µM"}, {"measurement": "IC90", "setting": "[3]", "result": 25.5, "unit": "µM"}]}, {"smiles": "COc1cc(/C=N/Nc2ncnc3c(Nc4ccc(OCCCO)cc4)ncnc23)cc(OC)c1O", "values": [{"measurement": "CC50 at 48 h", "setting": "[1]", "result": 50, "unit": "µM"}, {"measurement": "selectivity ratio", "setting": "[2]", "result": 4}, {"measurement": "IC50", "setting": "[3]", "result": 12.4, "unit": "µM"}, {"measurement": "IC90", "setting": "[3]", "result": 255, "unit": "µM"}]}, {"smiles": "COc1cc(/C=N/Nc2ncnc3c(Nc4ccc(OCCCO)cc4)ncnc23)ccc1O", "values": [{"measurement": "CC50 at 48 h", "setting": "[1]", "result": 50, "unit": "µM"}, {"measurement": "selectivity ratio", "setting": "[2]", "result": 14}, {"measurement": "IC50", "setting": "[3]", "result": 3.76, "unit": "µM"}, {"measurement": "IC90", "setting": "[3]", "result": 9.22, "unit": "µM"}]}, {"smiles": "COc1cc(/C=N/Nc2ncnc3c(Nc4cccc(OCc5ccncc5)c4)ncnc23)cc(OC)c1O", "values": [{"measurement": "CC50 at 48 h", "setting": "[1]", "result": "> 100", "unit": "µM"}, {"measurement": "selectivity ratio", "setting": "[2]", "result": "> 29"}, {"measurement": "IC50", "setting": "[3]", "result": 3.41, "unit": "µM"}, {"measurement": "IC90", "setting": "[3]", "result": 37.2, "unit": "µM"}]}, {"smiles": "OCCCOc1ccc(Nc2ncnc3c(N/N=C/c4ccc(O)cc4)ncnc23)cc1", "values": [{"measurement": "CC50 at 48 h", "setting": "[1]", "result": 50, "unit": "µM"}, {"measurement": "selectivity ratio", "setting": "[2]", "result": 3}, {"measurement": "IC50", "setting": "[3]", "result": 12.9, "unit": "µM"}, {"measurement": "IC90", "setting": "[3]", "result": 88.3, "unit": "µM"}]}, {"smiles": "COc1cc(/C=N/Nc2ncnc3c(Nc4ccc(OCCCO)cc4)ncnc23)cc(OC)c1OC", "values": [{"measurement": "CC50 at 48 h", "setting": "[1]", "result": "> 100", "unit": "µM"}, {"measurement": "selectivity ratio", "setting": "[2]", "result": "> 30"}, {"measurement": "IC50", "setting": "[3]", "result": 3.32, "unit": "µM"}, {"measurement": "IC90", "setting": "[3]", "result": 37.7, "unit": "µM"}]}, {"smiles": "NNc1ncnc2c(Nc3cccc(OCc4ccncc4)c3)ncnc12", "values": [{"measurement": "CC50 at 48 h", "setting": "[1]", "result": "> 100", "unit": "µM"}, {"measurement": "selectivity ratio", "setting": "[2]", "result": "> 107"}, {"measurement": "IC50", "setting": "Leishmania infantum", "result": 3.13, "unit": "µM"}, {"measurement": "selectivity ratio at 72 h", "setting": "[4]", "result": "> 32"}, {"measurement": "IC50", "setting": "[3]", "result": 0.94, "unit": "µM"}, {"measurement": "IC90", "setting": "[3]", "result": 1.24, "unit": "µM"}]}, {"smiles": "OCCCOc1cccc(Nc2ncnc3c(N/N=C/c4cc(O)c(O)c(O)c4)ncnc23)c1", "values": [{"measurement": "CC50 at 48 h", "setting": "[1]", "result": 50, "unit": "µM"}, {"measurement": "selectivity ratio", "setting": "[2]", "result": 15}, {"measurement": "IC50", "setting": "[3]", "result": 3.26, "unit": "µM"}, {"measurement": "IC90", "setting": "[3]", "result": 14.5, "unit": "µM"}]}, {"smiles": "COc1ccc(/C=N/Nc2ncnc3c(Nc4ccc(OCCCO)cc4)ncnc23)cc1O", "values": [{"measurement": "CC50 at 48 h", "setting": "[1]", "result": 50, "unit": "µM"}, {"measurement": "selectivity ratio", "setting": "[2]", "result": 19}, {"measurement": "IC50", "setting": "[3]", "result": 2.6, "unit": "µM"}, {"measurement": "IC90", "setting": "[3]", "result": 8.73, "unit": "µM"}]}, {"smiles": "COc1cc(/C=N/Nc2ncnc3c(Nc4cccc(OCCCO)c4)ncnc23)cc(OC)c1OC", "values": [{"measurement": "CC50 at 48 h", "setting": "[1]", "result": 50, "unit": "µM"}, {"measurement": "selectivity ratio", "setting": "[2]", "result": 8}, {"measurement": "IC50", "setting": "[3]", "result": 6.12, "unit": "µM"}, {"measurement": "IC90", "setting": "[3]", "result": 17.6, "unit": "µM"}]}, {"smiles": "COc1ccc(/C=N/Nc2ncnc3c(Nc4cccc(OCCCO)c4)ncnc23)cc1O", "values": [{"measurement": "CC50 at 48 h", "setting": "[1]", "result": 50, "unit": "µM"}, {"measurement": "selectivity ratio", "setting": "[2]", "result": 8}, {"measurement": "IC50", "setting": "[3]", "result": 6.57, "unit": "µM"}, {"measurement": "IC90", "setting": "[3]", "result": 18.7, "unit": "µM"}]}, {"smiles": "COc1cc(/C=N/Nc2ncnc3c(Nc4cccc(OCCCO)c4)ncnc23)cc(OC)c1O", "values": [{"measurement": "CC50 at 48 h", "setting": "[1]", "result": 50, "unit": "µM"}, {"measurement": "selectivity ratio", "setting": "[2]", "result": 4}, {"measurement": "IC50", "setting": "[3]", "result": 6.06, "unit": "µM"}, {"measurement": "IC90", "setting": "[3]", "result": 18.1, "unit": "µM"}]}, {"smiles": "CCCCCCCCCCCCCCCCOP(=O)([O-])OCC[N+](C)(C)C", "note": "[MILTEFOSINE]", "values": [{"measurement": "CC50 at 48 h", "setting": "[1]", "result": 30.9, "unit": "µM"}, {"measurement": "IC50", "setting": "Leishmania infantum", "result": 2.21, "unit": "µM"}, {"measurement": "selectivity ratio at 72 h", "setting": "[4]", "result": 1.3}]}, {"smiles": "NNc1ncnc2c(Nc3ccc(OCCCO)cc3)ncnc12", "values": [{"measurement": "CC50 at 48 h", "setting": "[1]", "result": "> 100", "unit": "µM"}, {"measurement": "selectivity ratio", "setting": "[2]", "result": "> 33"}, {"measurement": "IC50", "setting": "[3]", "result": 3.03, "unit": "µM"}, {"measurement": "IC90", "setting": "[3]", "result": 35.8, "unit": "µM"}]}, {"smiles": "OCCCOc1ccc(Nc2ncnc3c(N/N=C/c4cc(O)c(O)c(O)c4)ncnc23)cc1", "values": [{"measurement": "CC50 at 48 h", "setting": "[1]", "result": "> 100", "unit": "µM"}, {"measurement": "selectivity ratio", "setting": "[2]", "result": "> 14"}, {"measurement": "IC50", "setting": "[3]", "result": 6.95, "unit": "µM"}, {"measurement": "IC90", "setting": "[3]", "result": 20.5, "unit": "µM"}]}, {"smiles": "Oc1cc(/C=N/Nc2ncnc3c(Nc4cccc(OCc5ccncc5)c4)ncnc23)cc(O)c1O", "values": [{"measurement": "CC50 at 48 h", "setting": "[1]", "result": "> 100", "unit": "µM"}, {"measurement": "selectivity ratio", "setting": "[2]", "result": "> 26"}, {"measurement": "IC50", "setting": "[3]", "result": 3.88, "unit": "µM"}, {"measurement": "IC90", "setting": "[3]", "result": 8.36, "unit": "µM"}]}, {"smiles": "COc1ccc(/C=N/Nc2ncnc3c(Nc4cccc(OCCCO)c4)ncnc23)cc1OC", "values": [{"measurement": "CC50 at 48 h", "setting": "[1]", "result": "> 100", "unit": "µM"}, {"measurement": "selectivity ratio", "setting": "[2]", "result": "> 37"}, {"measurement": "IC50", "setting": "[3]", "result": 2.72, "unit": "µM"}, {"measurement": "IC90", "setting": "[3]", "result": 8.17, "unit": "µM"}]}, {"smiles": "NNc1ncnc2c(Nc3cccc(OCCCO)c3)ncnc12", "values": [{"measurement": "CC50 at 48 h", "setting": "[1]", "result": "> 100", "unit": "µM"}, {"measurement": "selectivity ratio", "setting": "[2]", "result": "> 10"}, {"measurement": "IC50", "setting": "[3]", "result": 9.89, "unit": "µM"}, {"measurement": "IC90", "setting": "[3]", "result": 24.1, "unit": "µM"}]}, {"smiles": "OCCCOc1ccc(Nc2ncnc3c(N/N=C/c4ccc(O)c(O)c4)ncnc23)cc1", "values": [{"measurement": "CC50 at 48 h", "setting": "[1]", "result": 25, "unit": "µM"}, {"measurement": "selectivity ratio", "setting": "[2]", "result": 5}, {"measurement": "IC50", "setting": "[3]", "result": 1.9, "unit": "µM"}, {"measurement": "IC90", "setting": "[3]", "result": 2.07, "unit": "µM"}]}, {"smiles": "COc1cc(/C=N/Nc2ncnc3c(Nc4cccc(OCCCO)c4)ncnc23)ccc1O", "values": [{"measurement": "CC50 at 48 h", "setting": "[1]", "result": 25, "unit": "µM"}, {"measurement": "selectivity ratio", "setting": "[2]", "result": 1}, {"measurement": "IC50", "setting": "[3]", "result": 13.4, "unit": "µM"}, {"measurement": "IC90", "setting": "[3]", "result": 44.9, "unit": "µM"}]}]}
